Converted amounts (≈) assume the structure as drawn.
Key:
[1] = Aqueous solubility of the compound; type: physicochemical; details: aqueous medium; read-out: Activity
[2] = Cytotoxicity against human PBMC after 7 days by trypan blue staining; type: cell-based
[3] = Cytotoxicity against human MT4 cells after 7 days by trypan blue staining; type: cell-based
PBMC = experiment: Cytotoxicity against human PBMC cells at 500 uM after 7 days; type: cell-based; details: 168 h
Procedure, shortened: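 Mock-infected PHA-stimulated PBMC exposed to compound in RPMI 1640 with 10% FCS and IL-2 (25 U/ml); viability measured by trypan blue staining at day 7.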

[4] = Chemical stability of the compound in PBS solution at 50 degC after 4 days by HPLC; type: physicochemical; details: buffer, 96 h
Procedure, shortened: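 1 mM compound held 4 days in PBS at 50°C, or in 7 mM sodium phosphate pH 4.0 at room temperature; then analysed by reverse-phase HPLC (phosphate/heptanesulfonate pH 3.2 buffer–acetonitrile gradient, 1 ml/min).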

[5] = system: Human immunodeficiency virus 1; experiment: Ratio of kd for HIV-1 HXB2 gp41 to kd for 3B gp120

CN[C@@H]1[C@H](O[C@@H]2OC[C@@H](O)[C@H](O)[C@H]2O)[C@@H](O)[C@H](O[C@H]2c3cc(C)c(C(=O)N[C@H](C)C(=O)O)c(O)c3-c3c(cc4c(c3O)C(=O)c3cc(OC)cc(O)c3C4=O)[C@@H]2O)O[C@@H]1C [PRADIMICIN A]
solubility [1]: 50 µM (≈ 42 µg/mL)
CC50 at 168 h [2]: > 50 µM
CC50 at 168 h [3]: > 50 µM

CN[C@@H]1[C@H](O[C@@H]2O[C@H](CO)[C@@H](O)[C@H](OS(=O)(=O)O)[C@H]2O)[C@@H](O)[C@H](O[C@H]2c3cc(C)c(C(=O)N[C@H](C)C(=O)O)c(O)c3-c3c(cc4c(c3O)C(=O)c3cc(OC)cc(O)c3C4=O)[C@@H]2O)O[C@@H]1C [PRADIMICIN S]
Activity (PBMC): > 95%
Stability [4]: Stable
kd ratio [5]: 5

Reference: ChEMBL document CHEMBL1671680, “Pradimicin S, a highly soluble nonpeptidic small-size carbohydrate-binding antibiotic, is an anti-HIV drug lead for both microbicidal and systemic use” (Antimicrob Agents Chemother, 2010)
